{"data": "Experimental data gathered from unrelated publications", "target": "Prostaglandin G/H synthase 2 (PTGS2, Homo sapiens, UniProt P35354)", "read-out": "enzyme activity", "action": "inhibitor", "One construct used (P35354 18-604)": "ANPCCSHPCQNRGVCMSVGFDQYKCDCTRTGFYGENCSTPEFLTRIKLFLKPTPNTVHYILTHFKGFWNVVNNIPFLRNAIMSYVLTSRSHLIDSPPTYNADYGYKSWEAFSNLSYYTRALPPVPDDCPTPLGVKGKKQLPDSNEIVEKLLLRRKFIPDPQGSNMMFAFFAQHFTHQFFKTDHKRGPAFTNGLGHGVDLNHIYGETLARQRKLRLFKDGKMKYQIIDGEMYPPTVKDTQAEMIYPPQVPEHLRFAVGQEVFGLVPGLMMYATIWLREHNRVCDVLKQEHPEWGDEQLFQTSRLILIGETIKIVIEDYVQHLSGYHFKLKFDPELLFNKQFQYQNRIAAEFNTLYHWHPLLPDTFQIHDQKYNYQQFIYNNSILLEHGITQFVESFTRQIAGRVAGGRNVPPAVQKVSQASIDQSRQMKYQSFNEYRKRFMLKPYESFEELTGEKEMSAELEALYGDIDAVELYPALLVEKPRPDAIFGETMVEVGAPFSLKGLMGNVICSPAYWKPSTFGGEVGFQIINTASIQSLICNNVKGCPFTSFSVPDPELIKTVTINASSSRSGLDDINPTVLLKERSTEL"}
{"Structure (SMILES)": "Cc1ccc(S(=O)(=O)NNC(=O)COC(=O)c2ccccc2Nc2cccc(C(F)(F)F)c2)cc1", "IC50 [µM]": 9}
{"Structure (SMILES)": "NS(=O)(=O)c1ccc(-n2nc(C(=O)NN=Cc3cccnc3)cc2-c2ccccc2)cc1", "IC50 [µM]": 3.93}
{"Structure (SMILES)": "Cc1ccc(S(=O)(=O)[N](Nc2ccc([N+](=O)[O-])cc2[N+](=O)[O-])[Sn]([Cl])[Cl])cc1", "IC50 [µM]": 2.74}
{"Structure (SMILES)": "O=C(Nc1ccc(-c2ccccc2)cc1)c1cnn(-c2ccc([N+](=O)[O-])cc2)c1C(F)(F)F", "IC50 [µM]": 6}
{"Structure (SMILES)": "CC(=NNC(=O)c1cc(-c2ccccc2)n(-c2ccc(S(N)(=O)=O)cc2)n1)c1ccc(C)cc1", "IC50 [µM]": 1.34}
{"Structure (SMILES)": "O=C(COC(=O)c1ccccc1Nc1cccc(C(F)(F)F)c1)Nc1ccc(F)cc1", "IC50 [µM]": 58}
{"Structure (SMILES)": "Cc1ccc(S(=O)(=O)NNc2ccc([N+](=O)[O-])cc2[N+](=O)[O-])cc1", "IC50 [µM]": 4.74}
{"Structure (SMILES)": "COc1cc(NC(=O)c2cnn(-c3ccc([N+](=O)[O-])cc3)c2C(F)(F)F)cc(OC)c1", "IC50 [µM]": 5.78}
